Assay results published in ChEMBL document CHEMBL3244305, “Analogues of 8-azainosine” (J Med Chem, 1977).
The source made the active and inactive calls. The calls are words filed in the database; no cut-off is given here.

What was measured:
[1] = Cytotoxicity against human Hep2 cells assessed as growth inhibition; format: functional; conditions: HEp-2, read-out: ED50 (the source's name)
In short: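 Human epidermoid carcinoma No. 2 (H.Ep. No. 2) cells grown in culture with compound. ED50 is the concentration that holds growth of treated cells to 50% of untreated controls.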

HEp-2 [2] = assay: Resistance ratio of ED50 for adenosine kinase deficient 6-(methylthio)purine ribonucleoside-resistant human Hep2 cells to ED50 for wild type human Hep2 cells; format: functional
In short: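 ED50 is measured as growth inhibition to 50% of untreated controls in an H.Ep. No. 2 subline resistant to 6-(methylthio)purine ribonucleoside that lacks adenosine kinase. It is divided by the ED50 in the sensitive (wild) H.Ep. No. 2 line.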

HEp-2 [3] = assay: Resistance ratio of ED50 for adenine phosphoribosyltransferase/adenosine kinase deficient 2-fluoro adenine/2-fluoro adenosine-resistant human Hep2 cells to ED50 for wild type human Hep2 cells; format: functional
L1210 [4] = assay: Antitumor activity against mouse L1210 cells allografted in ip dosed BD2F1 mouse assessed as increase in life span administered 1 to 9 days measured on day 10 to 12 relative to control; format: functional
HEp-2 [5] = assay: Resistance ratio of ED50 for hypoxanthine-guanine phosphoribosyl transferase/adenosine kinase deficient 6-mercaptopurine/6-(methylthio)purine ribonucleoside-resistant human Hep2 cells to ED50 for wild type human Hep2 cells; format: functional
HEp-2 [6] = assay: Cytotoxicity against human Hep2 cells assessed as growth inhibition at 50 uM; format: functional, cell-based
L1210 [7] = assay: Antitumor activity against mouse L1210 cells allografted in BD2F1 mouse assessed as increase in life span at 40 mg/kg, ip administered 1 to 9 days measured on day 10 to 12 relative to control; format: functional; conditions: route intraperitoneal
L1210 [8] = assay: Antitumor activity against mouse L1210 cells allografted in BD2F1 mouse assessed as increase in life span at 60 mg/kg, ip administered 1 to 9 days measured on day 10 to 12 relative to control; format: functional; conditions: route intraperitoneal
L1210 [9] = assay: Antitumor activity against mouse L1210 cells allografted in BD2F1 mouse assessed as increase in life span at 90 mg/kg, ip administered 1 to 9 days measured on day 10 to 12 relative to control; format: functional; conditions: route intraperitoneal
[10] = Drug degradation in buffer assessed as formation of 3,6-Dihydro-3-beta-D-ribofuranosyl-7H-1,2,3-triazolo[4,5-d]-pyrimidine-7-thione at pH 7.3 after 6 days by HPLC analysis; format: physicochemical; conditions: pH 7.3, 144 h
In short: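 Conversion in pH 7.3 buffer, under conditions meant to mirror the cytotoxicity assay, followed by high-pressure liquid chromatography.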

Row | SMILES | EC50 [1] | Ratio ED50 (HEp-2 [2]) | Ratio ED50 (HEp-2 [3]) | further results
1 | CSc1ncnc2c1nnn2[C@@H]1O[C@H](COC(C)=O)[C@@H](OC(C)=O)[C@H]1OC(C)=O | 500 nM | – | – | –
2 | CSc1ncnc2nn([C@@H]3O[C@H](COC(C)=O)[C@@H](OC(C)=O)[C@H]3OC(C)=O)nc12 | 7000 nM | – | – | –
3 | OC[C@H]1O[C@@H](n2nnc3c(S)ncnc32)[C@H](O)[C@@H]1O | 1000 nM | 90 | 40 | –
4 | CCCCNc1ncnc2c1nnn2[C@@H]1O[C@H](CO)[C@@H](O)[C@H]1O | 300 nM | – | – | –
5 | CCOc1ncnc2c1nnn2[C@@H]1O[C@H](CO)[C@@H](O)[C@H]1O | 100 nM | 20 | – | –
6 | CSc1ncnc2[nH]nnc12 | > 300000 nM | – | – | –
7 | COc1ncnc2c1nnn2[C@@H]1O[C@H](CO)[C@@H](O)[C@H]1O | 300 nM | 6 | 6 | ILS (L1210 [4]): 29%
8 | CSc1ncnc2c1nnn2[C@@H]1O[C@H](CO)[C@@H](O)[C@H]1O | 20 nM | 2000 | 3000 | ILS (L1210 [4]): 23%
9 | CC(C)=CCNc1ncnc2c1nnn2[C@@H]1O[C@H](CO)[C@@H](O)[C@H]1O | < 3000 nM | – | – | –
10 | Nc1ncnc2c1nnn2[C@@H]1O[C@H](CO)[C@@H](O)[C@H]1O | 800 nM | 2 | 2 | Ratio ED50 (HEp-2 [5]): 60; ILS (L1210 [4]): 39%
11 | Nc1ncnc2snnc12 | – | – | – | growth inhibition (GI) (HEp-2 [6]): inactive
12 | Nc1ncnc2nn([C@@H]3O[C@H](CO)[C@@H](O)[C@H]3O)nc12 | > 70000 nM | – | – | –
13 | OC[C@H]1O[C@@H](Nc2ncnc3snnc23)[C@H](O)[C@@H]1O | 100 nM | – | – | ILS at 40 mg/kg (L1210 [7]): 25%; ILS at 60 mg/kg (L1210 [8]): 28%; ILS at 90 mg/kg (L1210 [9]): 36%; Stability [10]: Stable
14 | CSc1ncnc2nn([C@@H]3O[C@H](CO)[C@@H](O)[C@H]3O)nc12 | 6000 nM | – | – | –
15 | CCSc1ncnc2c1nnn2[C@@H]1O[C@H](CO)[C@@H](O)[C@H]1O | 100 nM | – | 300 | –
